# The list is not random: actives were taken first. Their share in the collection is about 3.2%.
# UBC13 inh: human UBC13 polyubiquitination inhibition; P61088; UBC13 polyubiquitin chain formation, TR-FRET; inhibition, % at 20 µM; 330,000 compounds, 0.47% hits; in the data active = inhibition above about 45%, passing the limit was not always enough; inconclusive = no clear call, values can overlap the other calls
# MEKK2wt PB1 HTS: raises or lowers MEK5 binding to wildtype human MEKK2 PB1 domain; Q9Y2U5; bead flow cytometry, Alexa488-MEK5 binding to MEKK2 WT; actives lie on both sides; binding response (% of control), % at 10 µM; 290,000 compounds, 1.1% hits; in the data active = binding response below about 67% or above about 130%; inconclusive = no clear call, values can overlap the other calls; inactive = in between
# DSG3 Ab inh: inhibitors of pemphigus antibody binding to human desmoglein-3. P32926. DSG3-coupled beads, scFv-anti-DSG3-GFP binding, flow cytometry; stronger effect = lower value. binding (percent of control), % at 10 µM. 310,000 compounds, 0.48% hits. AID 588358;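 active = binding more than 3 SD below its plate's average and above zero; inconclusive = below that plate limit but binding exactly zero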
# Apaf1 inhib: inhibitors of human Apaf-1 apoptosome. inhibition, % at 20 µM. AID 489030. reconstituted apoptosome caspase-3 activity, DEVD-Rh110 fluorescence. 330,000 compounds, 0.71% hits. O14727; active = inhibition of at least 40% at 20 µM
#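 detection = Rh110 fluorescence intensity | test system = biochemical Apaf-1 apoptosome reconstitution | also added = cytochrome c and DEVD-Rh110 substrate | schedule = 30 min plus 50 min, RT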
# MEKK3 PB1 HTS: modulators (inhibitors or enhancers) of MEK5 binding to human MEKK3 PB1 domain; Q99759; bead-based flow cytometry, Alexa488-MEK5 binding to MEKK3; actives lie on both sides; 0 = blocked by unlabeled MEK5, 100 = vehicle; binding response (% of control), % at 10 µM; 290,000 compounds, 1.4% hits; AID 1529;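 active = binding response more than 3 SD above or below the average of its plate-row segment, actives on both sides; inconclusive = wells at one plate position flagged as instrument error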;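 also: Alexa488 bead fluorescence after subtracting the streptavidin-only scavenger bead signal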
# MEKK2mut PB1 HTS: signal of MEK5 binding to mutant human MEKK2 PB1 domain; bead flow cytometry, Alexa488-MEK5 binding to MEKK2 mutant; percent response, % at 10 µM; 290,000 compounds, 0.35% hits; AID 1530; in the data active = percent response above about 24%, passing the limit was not always enough
# MEKK2wt confirm: raises or lowers MEK5 binding to wildtype human MEKK2, retest; shares compounds with MEKK3 PB1 HTS; bead flow cytometry, Alexa488-MEK5 binding to MEKK2 WT; actives lie on both sides; binding response (% of control), % at 10 µM; 5,900 compounds, 2.4% hits; AID 1892; in the data active = binding response below about 16% or above about 210%; inactive = in between
# MEKK2mut-MEK5: signal of MEK5 binding to mutant human MEKK2, retest | shares compounds with MEKK3 PB1 HTS | 5,900 compounds, 2% hits | percent response, % at 10 µM | bead flow cytometry, Alexa488-MEK5 binding to MEKK2 mutant | AID 1893; in the data active = percent response mostly above about 71%, no sharp cut-off; inactive = mostly below about 38%;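 also: higher means compound restores mutant binding toward wildtype level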
# MEKK3-MEK5 inh: MEKK3-MEK5 PB1 inhibition, single concentration confirmation; shares compounds with MEKK3 PB1 HTS; binding response (% of control), % at 10 µM; 5,900 compounds, 1.8% hits; bead flow cytometry, Alexa488-MEK5 binding to MEKK3; stronger effect = lower value;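 active = binding response below 72% of control, or above a set upper limit, though filed actives all read lower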
# A number is an active result; – = inactive; ? = inconclusive; · = no result shown; [ ] = another dose, or the depositor's remark.
SMILES,UBC13 inh,MEKK2wt PB1 HTS,DSG3 Ab inh,Apaf1 inhib,MEKK3 PB1 HTS,MEKK2mut PB1 HTS,MEKK2wt confirm,MEKK2mut-MEK5,MEKK3-MEK5 inh
O=C1NC(=O)C2(CCCC2c2ccccc2)N1 (stereo not drawn),·,·,–,·,·,·,·,·,·
CCC[C@H](CN[C@@H](CNC)[C@H](C)O)NCCc1ccc(OC)cc1,–,–,–,–,–,–,·,·,·
OC(CNCCc1ccc(C(F)(F)F)cc1)COC(c1ccccc1)c1ccccc1 (stereo not drawn),–,191.0,–,–,–,46.0,–,–,–
CCC(=O)N1CCc2cc(S(=O)(=O)NCCC(=O)NCc3ccccc3OC)ccc21,–,–,·,–,–,–,·,·,·
O=C1NCN(c2ccccc2)C12CCN(CCCC(c1ccc(F)cc1)c1ccc(F)cc1)CC2,–,207,·,55,–,25,–,–,–
COc1ccc(N2C(=O)C3ON(C4SC(=S)N(C)C4(C)C)C(c4ccc(Cl)cc4)C3C2=O)cc1 (stereo not drawn),–,–,–,–,151,–,–,–,–
CC1(C)OC(=O)NC1c1ccccc1 (stereo not drawn),·,·,–,·,·,·,·,·,·
Cc1ccc(NC(=O)OC(C)N2CCCCC2)cc1NC(=O)OC(C)N1CCCCC1 (stereo not drawn),·,·,–,·,·,·,·,·,·
Cc1ccc(S(=O)(=O)N2CCCCC2)cc1NC(=O)COC(=O)CN1C(=O)NC2(CC(C)CC(C)(C)C2)C1=O (stereo not drawn),·,·,–,·,·,·,·,·,·
CCCCNC(=S)Nc1ccccc1F,–,–,–,–,–,25.0,–,–,–
CC1C(c2ccccc2)N(C)CCC12NC(=O)NC2=O (stereo not drawn),–,6.0[inhibitor],–,–,4.0[inhibitor],–,–,–,–
CCN(CC)CCOc1ccc2c(c1)C(=NO)c1cc(OCCN(CC)CC)ccc1-2,–,–,–,–,–,–,·,·,·
O=C(O)/C=C/C(=O)Nc1cccc2c1-c1ccccc1C2=O,·,·,–,·,·,·,·,·,·
CCc1c(Cl)nc(N)nc1Nc1ccccc1Cl,·,·,–,·,·,·,·,·,·
CCN(C(=O)COC(=O)c1ccccc1Nc1ccccc1)c1c(N)n(Cc2ccccc2)c(=O)[nH]c1=O,·,·,–,·,·,·,·,·,·
COC(=O)Cn1c2ccc(Cl)cc2c2nc(C)sc21,–,–,–,–,–,–,·,·,·
N#Cc1ccc2[nH]c(CO)c(-c3ccccc3)c2c1,–,-13.0[inhibitor],–,–,0.0[inhibitor],–,–,–,–
Cn1cccc1C(=O)OCc1ccc(C(C)(C)C)cc1,–,–,–,–,–,–,·,·,·
N#C/C(=C\C=C\c1ccccc1[N+](=O)[O-])C(=O)NC1CCCCC1,–,–,–,–,–,–,·,·,·
CCC(C)NC(=O)c1cc2cc3ccc(OC)cc3nc2s1 (stereo not drawn),–,–,–,–,126,–,–,–,–
Cc1cccc(S(=O)(=O)N(C)C[C@@H]2OCc3cnnn3CCCC(=O)N([C@@H](C)CO)C[C@@H]2C)c1,·,·,–,·,·,·,·,·,·
Cc1cccc(/C=N/NC(=O)c2ccc(NC(=O)c3cccc(Cl)c3)cc2)n1,–,–,·,–,–,–,·,·,·
O=C(NC1CCN(Cc2ccccc2)CC1)c1ccccc1,–,–,–,–,–,–,·,·,·
CN1CCN(S(=O)(=O)c2ccc(SCCOc3ccccc3)nc2)CC1,–,–,–,–,–,–,·,·,·
CN(C(=O)CSC1=Nc2ccccc2C2=NC(c3ccccc3)C(=O)N12)C1CCCCC1 (stereo not drawn),–,–,–,–,–,–,·,·,·
SMILES,UBC13 inh,MEKK2wt PB1 HTS,DSG3 Ab inh,Apaf1 inhib,MEKK3 PB1 HTS,MEKK2mut PB1 HTS,MEKK2wt confirm,MEKK2mut-MEK5,MEKK3-MEK5 inh
O=C(COC(=O)[C@@H]1CC(O)CN1S(=O)(=O)c1ccc(Cl)cc1)NC(=O)NCc1ccccc1 (stereo partly drawn),–,·,–,–,·,·,·,·,·
CCCOc1ccc2c(c1)C(=NN=C(N)N)c1cc(OCCC)ccc1-2,–,191,–,–,–,32,249,88,–
COc1cccc(OCCn2cc(C(C)=O)c3ccccc32)c1,–,–,–,–,–,–,·,·,·
O=[N+]([O-])c1cccc(NC(=S)N2CCN(c3ccccn3)CC2)c1,–,–,–,–,–,–,·,·,·
Cc1cn(CC(=O)NCC2CCCO2)c(=O)[nH]c1=O (stereo not drawn),·,·,–,·,·,·,·,·,·
CN(C)CCNc1nc2sc3c(c2c(=O)n1Cc1ccccc1)CCCCC3,–,149.0,–,–,–,–,–,–,–
CCc1cccc(C)c1NC(=S)NCC(c1cccnc1)N1CCOCC1 (stereo not drawn),–,–,–,–,144,–,–,–,–
O=[N+]([O-])c1ccc(C2=NN(c3ccccc3)C(c3ccco3)C2)cc1 (stereo not drawn),·,33,·,·,–,124,–,–,–
Cc1ccc(C(NC(=O)C(C)C)c2cc([N+](=O)[O-])c3cccnc3c2O)cc1 (stereo not drawn),–,–,–,–,–,–,·,·,·
COC(=O)c1ccccc1NC(=O)Cn1c(=O)n(CCC(=O)NC2CCN(Cc3ccccc3)CC2)c(=O)c2ccccc21,–,–,–,–,–,–,·,·,·
CCn1c(C)c(C2=CCN(S(=O)(=O)c3ccc(C)cc3)CC2)c2ccccc21,–,6.0[inhibitor],–,–,–,–,–,–,–
Nc1nc(-c2ccc(Cl)cc2)nn1C(=O)c1cccnc1,–,–,–,–,–,–,·,·,·
CC(/C=C/c1ccccc1)=N/NC(=O)c1nc2nc(C)cc(C)n2n1,–,–,–,–,130,–,–,–,–
CC1CCN(S(=O)(=O)c2ccc(NC(=O)Cc3ccccc3)cc2)CC1,–,-5.0[inhibitor],–,–,0.0[inhibitor],–,–,–,–
NC(=O)CC(NC(=O)c1cccc(Br)c1)c1ccc(N2CCC(N3CCCC3)CC2)c([N+](=O)[O-])c1 (stereo not drawn),–,153,–,–,–,–,–,–,–
Cc1ccc(NC(=O)COC(=O)C(NS(=O)(=O)c2ccc(Cl)cc2)C(C)O)cc1C (stereo not drawn),–,–,–,–,–,–,·,·,·
CCC(=O)Nc1ccc(Cl)c(NC(=S)NC(=O)COc2ccc(Cl)cc2)c1,–,–,–,–,74[inhibitor],–,–,–,–
Cc1cc(C)cc(OCC(=O)Nc2ccc(F)cc2)c1,–,–,–,–,–,–,·,·,·
OCc1cn(-c2ccccc2)nc1-c1ccc(-c2nn(-c3ccccc3)cc2CO)cc1,–,–,·,–,–,–,·,·,·
CC1CCCN(CCOc2ccc(Br)cc2)C1 (stereo not drawn),–,–,–,–,198.0,–,–,–,–
CC(C)(C)CNc1cc(N2CCCC2)ccc1[N+](=O)[O-],–,–,–,–,–,–,·,·,·

# Source: PubChem
